pIC50: −log10 of the molar value. Calls of active or inactive are those of the source. No cut-off for these calls is given here.
How the values were obtained:
[1] = system: NCI-H2122; assay: Antiproliferative activity against human NCI-H2122 cells after 72 hrs by MTT assay; type: functional, cell-based; settings: NCI-H2122, 72 h
Summary of the method: (§1)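 Compounds (10 mM DMSO stocks, final DMSO ≤0.1%) added at increasing concentrations in PBS, incubated 72 h at 37 °C. MTT read-out, six repeats per concentration, at least two independent experiments.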

[2] = system: NCI-H1703; assay: Induction of apoptosis in human NCI-H1703 cells assessed as caspase 3 activation after 1 to 6 hrs by Western blot analysis; type: functional, cell-based
[3] = system: NCI-H1703; assay: Antitumor activity against human NCI-H1703 cells xenografted in athymic NCr nu/nu Charles river mouse assessed as reduction of tumor growth at 8 umol/kg, iv administered 3 times a week for 3 weeks relative to vehicle treated control; type: functional, organism-based
Summary of the method: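 H1703 xenografts (5×10^6 cells s.c., flank) in 7-week-old female athymic NCr-nu/nu mice, treated from tumor size ≥2×2×2 mm. Dosing i.v. (tail vein) three times weekly for 3 weeks in 2.25% P-123/PBS. Mice killed 2 h after the last dose; tumors excised and weighed. 13–15 mice/group; Mann-Whitney test against vehicle.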

[4] = Antiproliferative activity against human NCI-H1373 cells after 72 hrs by MTT assay; type: functional, cell-based; settings: NCI-H1373, 72 h; summary of the method: as §1
[5] = Chemical stability of the compound in aqueous phosphate buffered saline assessed as half life at pH 7.4 in presence of 4 mM glutathione; type: physicochemical; settings: gsh
[6] = Activation of JNK phosphorylation in human NCI-H1703 cells assessed as increase in ATF3 protein level at 1 uM by Western blot analysis; type: cell-based
[7] = Activation of JNK phosphorylation in human NCI-H1703 cells assessed as increase in ATF3 protein level at 1 uM within 2 hrs by Western blot analysis; type: cell-based
[8] = system: NCI-H1703; assay: Induction of apoptosis in human NCI-H1703 cells assessed as PARP cleavage after 1 to 6 hrs by Western blot analysis; type: functional, cell-based
[9] = system: NCI-H1703; assay: Induction of apoptosis in human NCI-H1703 cells assessed as caspase 7 activation after 1 to 6 hrs by Western blot analysis; type: functional, cell-based
[10] = system: Mus musculus; assay: Induction of JNK phosphorylation in human NCI-H1703 cells xenografted NCr nu/nu Charles river mouse tumor assessed as increase in ATF3 protein level at 8 umol/kg, iv administered 3 times a week for 3 weeks by immunohistochemical analysis; type: functional, organism-based
Summary of the method: (§2)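 H1703 xenografts in female athymic NCr-nu/nu mice, dosed i.v. three times weekly for 3 weeks in 2.25% P-123/PBS. Tumors taken 2 h after the last dose were immunostained for phospho-SAPK/JNK and ATF3. Intensity graded negative, very weak, weak, moderate or strong.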

[11] = system: Mus musculus; assay: Toxicity in human NCI-H1703 cells xenografted athymic NCr nu/nu Charles river mouse assessed as change in body weight at 8 umol/kg, iv administered 3 times a week for 3 weeks (reference value: 22.2 +/- 0.4g); type: organism-based; settings: in vivo, 504 h
Summary of the method: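 Xenografted female athymic NCr-nu/nu mice (H1703, 5×10^6 cells s.c.) dosed i.v. three times weekly for 3 weeks in 2.25% P-123/PBS vehicle. Body weights recorded before each injection and compared with vehicle-treated controls at start and end.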

[12] = Activation of JNK phosphorylation at Thr183 and Tyr185 in human NCI-H1703 cells at 1 uM within 30 mins by Western blot analysis; type: cell-based
[13] = system: NCI-H441; assay: Antiproliferative activity against human NCI-H441 cells after 72 hrs by MTT assay; type: functional, cell-based; settings: NCI-H441, 72 h; summary of the method: as §1
[14] = system: Mus musculus; assay: Induction of JNK phosphorylation in human NCI-H1703 cells xenografted NCr nu/nu Charles river mouse tumor at 8 umol/kg, iv administered 3 times a week for 3 weeks by immunohistochemical analysis; type: functional, organism-based; summary of the method: as §2
[15] = Antiproliferative activity against human NCI-H1944 cells after 72 hrs by MTT assay; type: functional, cell-based; settings: NCI-H1944, 72 h; summary of the method: as §1
[16] = system: NCI-H1703; assay: Antiproliferative activity against human NCI-H1703 cells after 72 hrs by MTT assay; type: functional, cell-based; settings: NCI-H1703, 72 h; summary of the method: as §1
[17] = system: NCI-H1703; assay: Antitumor activity against human NCI-H1703 cells xenografted in NCr nu/nu Charles river mouse assessed as tissue death in tumor at 8 umol/kg, iv administered 3 times a week for 3 weeks by H and E staining method relative to control; type: functional, organism-based
Summary of the method: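 Female athymic NCr-nu/nu mice, 7 weeks old, received 5×10^6 H1703 cells s.c. in the flank. Once tumors reached ≥2×2×2 mm, dosing was i.v. by tail vein three times weekly for 3 weeks in 2.25% P-123/PBS vehicle. Tumors excised 2 h after the last dose, H&E stained, and scored for areas of cell death against vehicle controls.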

Q: With `CCOC(=O)N1CCN(/[N+]([O-])=N/Oc2cc(C)c([N+](=O)[O-])cc2[N+](=O)[O-])CC1` as the compound, how does the pIC50 [1] read?
A: Its pIC50 is 5.15.

Q: And the Activity [2]?
A: The Activity was “inactive”.

Q: What about the “growth inhibition (GI)” value [3] of the same compound?
A: The value was “inactive”.

Q: What about the pIC50 [4] of the same compound?
A: Its pIC50 is 5.73.

Q: And the t1/2 [5]?
A: Its t1/2 is 71.5 min.

Q: And the Activity [6]?
A: The Activity was “inactive”.

Q: And the Activity [7]?
A: The Activity was “inactive”.

Q: And the Activity [8]?
A: Its Activity is “inactive”.

Q: What about the Activity [9] of the same compound?
A: Its Activity is “inactive”.

Q: And the Activity [10]?
A: The Activity was “inactive”.

Q: What about the Activity [11] of the same compound?
A: Its Activity is 24.5 g.

Q: What about the Activity [12] of the same compound?
A: Its Activity is “inactive”.

Q: What about the pIC50 [13] of the same compound?
A: The pIC50 was 5.79.

Q: What about the Activity [14] of the same compound?
A: The Activity was “inactive”.

Q: And the pIC50 [15]?
A: The pIC50 was less than 5.00.

Q: And the pIC50 [16]?
A: The pIC50 was 6.01.

Q: And the Activity [17]?
A: Its Activity is “inactive”.

Q: With `CCOC(=O)N1CCCN(/[N+]([O-])=N/Oc2cc(C)c([N+](=O)[O-])cc2[N+](=O)[O-])CC1` as the compound, how does the pIC50 [1] read?
A: The pIC50 was 5.00.

Q: And the pIC50 [4]?
A: Its pIC50 is 5.52.

Q: What about the t1/2 [5] of the same compound?
A: The t1/2 was 25.7 min.

Q: And the Activity [12]?
A: Its Activity is “inactive”.

Q: And the pIC50 [13]?
A: Its pIC50 is 5.69.

Q: And the pIC50 [15]?
A: Its pIC50 is less than 5.00.

Q: And the pIC50 [16]?
A: The pIC50 was 5.78.
